{"source": "ChEMBL document CHEMBL3877250", "about": "“Design, synthesis, and biological evaluation of (2E)-(2-oxo-1, 2-dihydro-3H-indol-3-ylidene)acetate derivatives as anti-proliferative agents through ROS-induced cell apoptosis” (Eur J Med Chem, 2016)", "key": {"[1]": {"experiment": "Cell cycle arrest in human HCT116 cells assessed as sub-G1 phase accumulation at 3 uM after 48 hrs by Annexin V-FITC/propidium iodide staining based flow cytometry (reference value: 4.36%)", "format": "functional", "conditions": "HCT-116"}, "HCT-116 [2]": {"system": "HCT-116", "experiment": "Induction of apoptosis in human HCT116 cells assessed as live cells at 1 uM after 48 hrs by Annexin V-FITC/propidium iodide staining based flow cytometry (reference value: 88.7%)", "format": "functional"}, "HCT-116 [3]": {"system": "HCT-116", "experiment": "Induction of apoptosis in human HCT116 cells assessed as live cells at 0.1 uM after 48 hrs by Annexin V-FITC/propidium iodide staining based flow cytometry (reference value: 88.7%)", "format": "functional"}, "[4]": {"experiment": "Cell cycle arrest in human HCT116 cells assessed as sub-G1 phase accumulation at 0.5 uM after 48 hrs by Annexin V-FITC/propidium iodide staining based flow cytometry (reference value: 4.36%)", "format": "functional", "conditions": "HCT-116"}, "[5]": {"experiment": "Cell cycle arrest in human HCT116 cells assessed as S phase accumulation at 0.1 uM after 48 hrs by Annexin V-FITC/propidium iodide staining based flow cytometry (reference value: 28.43%)", "format": "functional", "conditions": "HCT-116"}, "[6]": {"experiment": "Cell cycle arrest in human HCT116 cells assessed as S phase accumulation at 0.5 uM after 48 hrs by Annexin V-FITC/propidium iodide staining based flow cytometry (reference value: 28.43%)", "format": "functional", "conditions": "HCT-116"}, "[7]": {"experiment": "Cytotoxicity against human HCT116 cells assessed as growth inhibition at 20 uM after 72 hrs by CCK-8 assay", "format": "functional", "conditions": "HCT-116, 72 h, read-out: GI", "in_short": "(§1)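 Cells kept in RPMI 1640 with 10% heat-inactivated fetal calf serum and 1% streptomycin/penicillin at 37 °C, 5% CO2. After compound exposure, CCK-8 was added and cells were incubated 4 h at 37 °C, then absorbance was read at 450 nm. Viability is relative to untreated cells (100%). IC50 comes from nonlinear regression, mean of three separate determinations. Single-concentration screen at 20 µM.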"}, "[8]": {"experiment": "Cytotoxicity against human SK-BR-3 cells after 72 hrs by CCK-8 assay", "format": "functional, cell-based", "conditions": "SK-BR-3, 72 h", "in_short": "as §1"}, "HCT-116 [9]": {"system": "HCT-116", "experiment": "Induction of apoptosis in human HCT116 cells assessed as live cells at 4 uM after 48 hrs by Annexin V-FITC/propidium iodide staining based flow cytometry (reference value: 88.7%)", "format": "functional"}, "[10]": {"experiment": "Cytotoxicity against human L02 cells assessed as growth inhibition at 20 uM after 72 hrs by CCK-8 assay", "format": "toxicity, cell-based", "conditions": "read-out: GI", "in_short": "as §1"}, "[11]": {"experiment": "Cell cycle arrest in human HCT116 cells assessed as G2/M phase accumulation at 0.1 uM after 48 hrs by Annexin V-FITC/propidium iodide staining based flow cytometry (reference value: 25.3%)", "format": "functional", "conditions": "HCT-116"}, "[12]": {"experiment": "Cytotoxicity against human L02 cells", "format": "toxicity, cell-based"}, "HCT-116 [13]": {"system": "HCT-116", "experiment": "Induction of apoptosis in human HCT116 cells assessed as live cells at 16 uM after 48 hrs by Annexin V-FITC/propidium iodide staining based flow cytometry (reference value: 88.7%)", "format": "functional"}, "[14]": {"experiment": "Cell cycle arrest in human HCT116 cells assessed as G1 phase accumulation at 2 uM after 48 hrs by Annexin V-FITC/propidium iodide staining based flow cytometry (reference value: 40.83%)", "format": "functional", "conditions": "HCT-116"}, "[15]": {"experiment": "Cytotoxicity against human SK-BR-3 cells assessed as growth inhibition at 20 uM after 72 hrs by CCK-8 assay", "format": "functional", "conditions": "SK-BR-3, 72 h, read-out: GI", "in_short": "as §1"}, "[16]": {"experiment": "Cell cycle arrest in human HCT116 cells assessed as sub-G1 phase accumulation at 4 uM after 48 hrs by Annexin V-FITC/propidium iodide staining based flow cytometry (reference value: 4.36%)", "format": "functional", "conditions": "HCT-116"}, "[17]": {"experiment": "Cell cycle arrest in human HCT116 cells assessed as S phase accumulation at 3 uM after 48 hrs by Annexin V-FITC/propidium iodide staining based flow cytometry (reference value: 28.43%)", "format": "functional", "conditions": "HCT-116"}, "[18]": {"experiment": "Cell cycle arrest in human HCT116 cells assessed as G2/M phase accumulation at 4 uM after 48 hrs by Annexin V-FITC/propidium iodide staining based flow cytometry (reference value: 25.3%)", "format": "functional", "conditions": "HCT-116"}, "[19]": {"experiment": "Cytotoxicity against human Saos2 cells after 72 hrs by CCK-8 assay", "format": "functional, cell-based", "conditions": "SAOS-2, 72 h", "in_short": "as §1"}, "[20]": {"experiment": "Cytotoxicity against human OVCAR3 cells assessed as growth inhibition at 20 uM after 72 hrs by CCK-8 assay", "format": "functional", "conditions": "OVCAR-3, 72 h, read-out: GI", "in_short": "as §1"}, "HCT-116 [21]": {"system": "HCT-116", "experiment": "Induction of apoptosis in human HCT116 cells assessed as necrotic cells at 8 uM after 48 hrs by Annexin V-FITC/propidium iodide staining based flow cytometry (reference value: 0.8%)", "format": "functional"}, "[22]": {"experiment": "Cytotoxicity against human L02 cells after 72 hrs by CCK-8 assay", "format": "toxicity, cell-based", "in_short": "as §1"}, "HCT-116 [23]": {"system": "HCT-116", "experiment": "Inhibition of TrxR in human HCT116 cells after 3 hrs by DTNB assay", "format": "cell-based", "in_short": "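HCT116 cells plated at 4 × 10⁵ cells/well in six-well plates and incubated with or without compound for 3 h. Total protein extracted and quantified. Cellular TrxR activity measured by a DTNB-based kit with absorbance read at 412 nm.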"}, "HCT-116 [24]": {"system": "HCT-116", "experiment": "Induction of apoptosis in human HCT116 cells assessed as late apoptotic cells at 1 uM after 48 hrs by Annexin V-FITC/propidium iodide staining based flow cytometry (reference value: 6.7%)", "format": "functional"}, "[25]": {"experiment": "Cell cycle arrest in human HCT116 cells assessed as G1 phase accumulation at 4 uM after 48 hrs by Annexin V-FITC/propidium iodide staining based flow cytometry (reference value: 40.83%)", "format": "functional", "conditions": "HCT-116"}, "HCT-116 [26]": {"system": "HCT-116", "experiment": "Induction of apoptosis in human HCT116 cells assessed as necrotic cells at 0.5 uM after 48 hrs by Annexin V-FITC/propidium iodide staining based flow cytometry (reference value: 0.8%)", "format": "functional"}, "[27]": {"experiment": "Cytotoxicity against human MDA-MB-231 cells assessed as growth inhibition at 20 uM after 72 hrs by CCK-8 assay", "format": "functional", "conditions": "MDA-MB-231, 72 h, read-out: GI", "in_short": "as §1"}, "[28]": {"experiment": "Cell cycle arrest in human HCT116 cells assessed as G2/M phase accumulation at 1 uM after 48 hrs by Annexin V-FITC/propidium iodide staining based flow cytometry (reference value: 25.3%)", "format": "functional", "conditions": "HCT-116"}, "HCT-116 [29]": {"system": "HCT-116", "experiment": "Induction of apoptosis in human HCT116 cells assessed as activation of cleaved caspases 3 after 9 hrs by Western blot method", "format": "functional, cell-based", "in_short": "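HCT116 plated at 4×10^5 cells/well and incubated with or without compound for 9 h. Protein then extracted and run on 12% SDS-PAGE western blot probed with anti-cleaved caspase 3, anti-caspase 3, anti-Bax and anti-Bcl-2.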"}, "HCT-116 [30]": {"system": "HCT-116", "experiment": "Induction of apoptosis in human HCT116 cells assessed as late apoptotic cells at 4 uM after 48 hrs by Annexin V-FITC/propidium iodide staining based flow cytometry (reference value: 6.7%)", "format": "functional"}, "HCT-116 [31]": {"system": "HCT-116", "experiment": "Induction of apoptosis in human HCT116 cells assessed as early apoptotic cells at 16 uM after 48 hrs by Annexin V-FITC/propidium iodide staining based flow cytometry (reference value: 3.8%)", "format": "functional", "in_short": "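HCT116 seeded at 2×10^5 cells/well, cultured 6 h, then treated 48 h at 0.1, 0.5, 1, 4, 8 or 16 µM; DMSO (0.1%) served as vehicle. Cells washed twice in cold PBS, resuspended in binding buffer with FITC Annexin V and PI for 15 min at RT in the dark, diluted, and run on flow cytometry within 1 h.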"}}, "note": "Calls of active or inactive are those of the source. The rule behind the calls is not given here."}
{"smiles": "CC(C)(C)OC(=O)/C=C1/C(=O)Nc2ccccc21", "values": [{"measurement": "Activity", "setting": "[1]", "result": 5.11, "unit": "%"}, {"measurement": "Activity", "setting": "HCT-116 [2]", "result": 87.9, "unit": "%"}, {"measurement": "Activity", "setting": "HCT-116 [3]", "result": 90.8, "unit": "%"}, {"measurement": "Activity", "setting": "[4]", "result": 0.25, "unit": "%"}, {"measurement": "Activity", "setting": "[5]", "result": 32.9, "unit": "%"}, {"measurement": "Activity", "setting": "[6]", "result": 28.9, "unit": "%"}, {"measurement": "inhibition of growth at 20 µM", "setting": "[7]", "result": 89.5, "unit": "%"}, {"measurement": "IC50", "setting": "[8]", "result": 3.42, "unit": "µM"}, {"measurement": "Activity", "setting": "HCT-116 [9]", "result": 89.1, "unit": "%"}, {"measurement": "inhibition at 72 h, 20 µM", "setting": "[10]", "result": 64.1, "unit": "%"}, {"measurement": "Activity", "setting": "[11]", "result": 20.6, "unit": "%"}, {"measurement": "IC50", "setting": "[12]", "result": 6.21, "unit": "µM"}, {"measurement": "Activity", "setting": "HCT-116 [13]", "result": 26.1, "unit": "%"}, {"measurement": "Activity", "setting": "[14]", "result": 40.9, "unit": "%"}, {"measurement": "inhibition of growth at 20 µM", "setting": "[15]", "result": 87.3, "unit": "%"}, {"measurement": "Activity", "setting": "[16]", "result": 35.7, "unit": "%"}, {"measurement": "Activity", "setting": "[17]", "result": 30.1, "unit": "%"}, {"measurement": "Activity", "setting": "[18]", "result": 11.7, "unit": "%"}, {"measurement": "IC50", "setting": "[19]", "result": 6.11, "unit": "µM"}, {"measurement": "inhibition of growth at 20 µM", "setting": "[20]", "result": 59.6, "unit": "%"}, {"measurement": "Activity", "setting": "HCT-116 [21]", "result": 0.8, "unit": "%"}, {"measurement": "IC50 at 72 h", "setting": "[22]", "result": 2.45, "unit": "µM"}, {"measurement": "inhibition", "setting": "HCT-116 [23]", "result": "Dose-dependent effect"}, {"measurement": "Activity", "setting": "HCT-116 [24]", "result": 9.1, "unit": "%"}, {"measurement": "Activity", "setting": "[25]", "result": 26.2, "unit": "%"}, {"measurement": "Activity", "setting": "HCT-116 [26]", "result": 0.6, "unit": "%"}, {"measurement": "inhibition of growth at 20 µM", "setting": "[27]", "result": 87.6, "unit": "%"}, {"measurement": "Activity", "setting": "[28]", "result": 33.1, "unit": "%"}, {"measurement": "Activity", "setting": "HCT-116 [29]", "result": "Active"}, {"measurement": "Activity", "setting": "HCT-116 [30]", "result": 6.6, "unit": "%"}, {"measurement": "Activity", "setting": "HCT-116 [31]", "result": 2.7, "unit": "%"}]}
